Data reported in ChEMBL document CHEMBL1139946, “1-Aryl-4,6-dihydropyrazolo[4,3-d][1]benzazepin-5(1H)-ones: a new class of antiproliferative agents with selectivity for human leukemia and breast cancer cell lines” (Eur J Med Chem, 2007).

Tests used:
K562 = test: Antitumor activity against human K562 cells after 48 hrs by sulforhodamine B protein assay; type: functional; conditions: K562, 48 h
Method in brief: (§1)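 Part of the NCI 60-cell-line screen. Compounds tested at five concentrations (10^-8 to 10^-4 M) with continuous exposure for 48 h. Cell growth read by sulforhodamine B protein assay, with percent growth from optical density of treated versus untreated control cultures. GI50 is the concentration giving 50% net growth inhibition.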

MDA-MB-435 = test: Antitumor activity against human MDA-MB435 cells after 48 hrs by sulforhodamine B protein assay; type: functional; conditions: MDA-MB-435, 48 h; method in brief: as §1

COc1cccc2c1C(=O)c1c(O)c3c(c(O)c1C2=O)C[C@@](O)(C(=O)CO)C[C@@H]3O[C@H]1C[C@H](N)[C@H](O)[C@H](C)O1 [DOXORUBICIN]
GI50 (K562): 100 nM | GI50 (MDA-MB-435): 200 nM
